Measurements published in ChEMBL document CHEMBL1147157, “Virtual screening for novel openers of pancreatic K(ATP) channels” (J Med Chem, 2007).

Assays:
[1] = Inhibition of insulin release from rat INS-1E cells
[2] = target: Sulfonylurea receptor 1, Kir6.2 (Homo sapiens) (UniProt Q14654+Q09428); assay: Activity at Kir6.2/SUR1 KATP channels expressed in HEK293 cells assessed as repolarization of tolbutamide-induced membrane depolarization relative to BPDZ73; type: cell-based
Method in brief: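 HEK 293 cells stably expressing human Kir6.2/SUR1, seeded on poly(lysine)-coated plates, cultured 2 days. Membrane-potential fluorescent dye (ex 490/em 550 nm) in loading buffer/HBSS with 10 µM tolbutamide, 34 °C; fluorescence read before and 5-10 min after compound.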

[3] = target: Sulfonylurea receptor 1, Kir6.2 (Homo sapiens, UniProt Q09428+Q14654); assay: Activity at Kir6.2/SUR1 KATP channels expressed in HEK293 cells assessed as repolarization of tolbutamide-induced membrane depolarization; type: cell-based
Chain of Sulfonylurea receptor 1, Kir6.2 (Q14654 whole entry): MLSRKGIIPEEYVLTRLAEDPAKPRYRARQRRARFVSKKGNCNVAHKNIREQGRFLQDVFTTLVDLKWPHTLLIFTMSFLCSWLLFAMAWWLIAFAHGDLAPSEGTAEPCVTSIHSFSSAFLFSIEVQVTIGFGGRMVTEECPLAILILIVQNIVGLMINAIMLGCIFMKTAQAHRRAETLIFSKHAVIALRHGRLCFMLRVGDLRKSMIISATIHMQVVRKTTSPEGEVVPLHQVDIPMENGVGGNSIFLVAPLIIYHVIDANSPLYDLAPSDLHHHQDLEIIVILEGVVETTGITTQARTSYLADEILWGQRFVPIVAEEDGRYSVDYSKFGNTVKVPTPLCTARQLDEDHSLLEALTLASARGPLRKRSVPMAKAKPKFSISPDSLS
Chain of Sulfonylurea receptor 1, Kir6.2 (Q09428 whole entry): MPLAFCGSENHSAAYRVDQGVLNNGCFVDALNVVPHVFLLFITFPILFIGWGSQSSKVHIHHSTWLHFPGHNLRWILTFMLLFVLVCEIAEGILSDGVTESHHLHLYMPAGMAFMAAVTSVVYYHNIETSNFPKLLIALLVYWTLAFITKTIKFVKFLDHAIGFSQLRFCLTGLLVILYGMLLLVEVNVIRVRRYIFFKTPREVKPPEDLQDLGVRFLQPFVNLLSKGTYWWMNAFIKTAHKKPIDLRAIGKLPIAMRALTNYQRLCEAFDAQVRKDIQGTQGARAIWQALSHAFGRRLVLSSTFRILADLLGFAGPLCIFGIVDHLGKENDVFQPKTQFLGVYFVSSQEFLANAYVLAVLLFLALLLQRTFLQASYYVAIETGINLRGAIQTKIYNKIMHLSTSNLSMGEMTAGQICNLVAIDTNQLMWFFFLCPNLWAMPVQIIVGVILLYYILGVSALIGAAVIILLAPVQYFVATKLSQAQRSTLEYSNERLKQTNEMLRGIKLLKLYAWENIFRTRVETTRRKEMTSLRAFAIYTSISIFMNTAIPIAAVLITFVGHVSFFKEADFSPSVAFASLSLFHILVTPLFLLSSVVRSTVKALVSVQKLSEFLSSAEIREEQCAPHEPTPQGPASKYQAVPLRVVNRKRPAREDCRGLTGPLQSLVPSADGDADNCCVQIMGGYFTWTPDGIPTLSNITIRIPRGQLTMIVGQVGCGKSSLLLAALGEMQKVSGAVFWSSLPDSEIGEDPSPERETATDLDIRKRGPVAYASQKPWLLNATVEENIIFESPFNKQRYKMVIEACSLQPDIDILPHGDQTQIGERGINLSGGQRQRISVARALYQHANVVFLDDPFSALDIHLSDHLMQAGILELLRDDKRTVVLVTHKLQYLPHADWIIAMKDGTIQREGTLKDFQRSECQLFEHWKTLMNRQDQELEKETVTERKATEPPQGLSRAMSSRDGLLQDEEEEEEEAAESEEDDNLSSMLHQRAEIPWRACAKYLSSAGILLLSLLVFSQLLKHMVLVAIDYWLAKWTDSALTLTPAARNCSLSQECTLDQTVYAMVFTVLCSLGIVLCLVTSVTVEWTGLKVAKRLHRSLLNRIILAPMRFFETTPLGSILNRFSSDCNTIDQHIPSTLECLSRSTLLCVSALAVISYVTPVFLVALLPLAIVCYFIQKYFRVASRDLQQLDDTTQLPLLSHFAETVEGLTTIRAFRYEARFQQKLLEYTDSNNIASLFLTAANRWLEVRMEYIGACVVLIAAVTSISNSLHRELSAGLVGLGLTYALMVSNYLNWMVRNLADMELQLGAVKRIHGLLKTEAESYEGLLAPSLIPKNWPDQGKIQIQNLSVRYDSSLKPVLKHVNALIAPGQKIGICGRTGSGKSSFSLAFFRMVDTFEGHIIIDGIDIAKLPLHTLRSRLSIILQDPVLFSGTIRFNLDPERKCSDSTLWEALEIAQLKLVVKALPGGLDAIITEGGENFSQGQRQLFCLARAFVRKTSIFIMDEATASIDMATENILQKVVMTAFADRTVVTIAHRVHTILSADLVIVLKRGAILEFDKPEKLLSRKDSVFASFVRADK

EC50 [1] [µM]	SMILES	Emax [2] [%]	EC50 [3] [µM]	IC50 [1] [µM]
20.3	CC1=Nc2ccc(Cl)cc2S(=O)(=O)N1 [DIAZOXIDE]	–	–	–
–	CC(=O)Nc1nc2ccccc2n1CCN1CCCC1	55	> 30	–
–	NC(=O)c1ccccc1NS(=O)(=O)c1ccc(Cl)cc1	47	> 30	–
–	OCCn1c(-c2ccc(F)cc2)cs/c1=N\c1ccc(F)cc1	105	21	18
–	COc1ccc2[nH]c(N3CCCCC3)nc2c1	52	> 30	–
–	O=c1[nH]cnc2ncc(-c3ccccc3)nc12	84	> 30	–
–	COc1ccc2nc(C(F)(F)F)c(C#N)c(N)c2c1	160	15	25
–	CC(C)NC1=NS(=O)(=O)c2cc(Cl)ccc2N1	100	0.25	0.94
–	N#Cc1c(-c2ccccc2)c(-c2ccccc2)n[nH]c1=O	55	> 30	–
–	O=C(Nc1nccs1)c1c(O)c2cc(Cl)ccc2oc1=O	171	> 30	56
